{"source": "ChEMBL document CHEMBL3779852", "about": "“Structure-based design of N-substituted 1-hydroxy-4-sulfamoyl-2-naphthoates as selective inhibitors of the Mcl-1 oncoprotein” (Eur J Med Chem, 2016)", "key": {"[1]": {"biological_target": "T1, Induced myeloid leukemia cell differentiation protein Mcl-1 (Homo sapiens, UniProt Q07820)", "T1 sequence (Q07820 whole entry, the tested form may be a part)": "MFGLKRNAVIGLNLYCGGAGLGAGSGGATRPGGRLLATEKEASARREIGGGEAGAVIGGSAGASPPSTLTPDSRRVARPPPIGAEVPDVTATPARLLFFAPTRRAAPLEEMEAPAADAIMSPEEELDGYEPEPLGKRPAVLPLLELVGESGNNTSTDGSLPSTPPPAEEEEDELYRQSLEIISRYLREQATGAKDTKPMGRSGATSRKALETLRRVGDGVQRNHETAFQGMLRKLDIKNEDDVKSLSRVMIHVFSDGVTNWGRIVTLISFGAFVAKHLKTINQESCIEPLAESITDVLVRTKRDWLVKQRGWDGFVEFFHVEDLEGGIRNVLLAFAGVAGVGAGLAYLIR", "experiment": "Inhibition of His6-MBP tagged recombinant human Mcl-1 residues 172 to 327 expressed in Escherichia coli assessed as inhibition of interaction with Bak BH3 peptide (GQVGRQLAIIGDDINR) after 3 hrs by fluorescence polarization competition assay"}, "[2]": {"experiment": "Inhibition of Bcl-XL (unknown origin) after 3 hrs by fluorescence polarization competition assay", "set-up": "species or system Homo sapiens"}, "Homo sapiens": {"species": "Homo sapiens", "experiment": "Selectivity ratio of Ki for Bcl-XL (unknown origin) to Ki for His6-MBP tagged recombinant human Mcl-1 residues 172 to 327 expressed in Escherichia coli", "how_it_was_run": "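Ratio computed as Ki(Bcl-xL) divided by Ki(Mcl-1). Both Ki values come from FP competition IC50s converted with the Nikolovska-Coleska equation, averaged over at least two independent assays. Hill-equation fit gives the IC50.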"}, "SK-MEL-5": {"test_system": "SK-MEL-5", "experiment": "Antiproliferative activity against human SK-MEL-5 cells after 48 hrs by Cell titer blue viability assay", "format": "functional, cell-based", "details": "SK-MEL-5, 48 h"}, "A-375": {"test_system": "A-375", "experiment": "Antiproliferative activity against human A375 cells after 48 hrs by Cell titer blue viability assay", "format": "functional, cell-based", "details": "A-375, 48 h", "how_it_was_run": "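A375 cells seeded at 5,000/well in DMEM with 10% HIFBS and PenStrep, cultured overnight. Compounds added at final 4.69–300 μM (two-fold series) in 1% DMSO; vehicle controls also at 1% DMSO. After 48 h exposure, Cell Titer-Blue added for 2 h, fluorescence read at 560 ex/590 em. Percent viability relative to untreated cells, corrected for cell-free background.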"}, "[3]": {"biological_target": "T1, Induced myeloid leukemia cell differentiation protein Mcl-1", "experiment": "Binding affinity to recombinant human 15N-labeled Mcl-1 (172 to 327 residues) expressed in Escherichia coli by NMR spectroscopy", "how_it_was_run": "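Proton shifts were referenced to the H2O/HDO signal (4.658 ppm versus external TSP) at 37 °C. The protein was size-exclusion purified to >98% purity by SDS-PAGE, with concentration determined by Bradford assay.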"}}, "note": "The source made the active and inactive calls. The calls are words filed in the database; no cut-off is given here."}
{"compound": "COC(=O)c1cc(S(=O)(=O)N(CC(C)C)c2ccc(Br)cc2)c2ccccc2c1OC", "values": [{"measurement": "Ki", "setting": "[1]", "value": "> 500", "unit": "µM"}]}
{"compound": "Cc1ccc(Oc2ccc(NS(=O)(=O)c3cc(C(=O)O)c(O)c4ccccc34)cc2)cc1", "values": [{"measurement": "Ki", "setting": "[2]; read-out: Ki", "value": 0.84, "unit": "µM"}, {"measurement": "Ratio Ki", "setting": "Homo sapiens", "value": 2.5}]}
{"compound": "Cc1cc(Oc2ccc(N(Cc3ccccc3)S(=O)(=O)c3cc(C(=O)O)c(O)c4ccccc34)cc2)cc(C)c1Cl", "values": [{"measurement": "IC50", "setting": "SK-MEL-5", "value": 90, "unit": "µM"}, {"measurement": "Ki", "setting": "[2]; read-out: Ki", "value": 0.34, "unit": "µM"}, {"measurement": "IC50", "setting": "A-375", "value": 50, "unit": "µM"}]}
{"compound": "CN(C)S(=O)(=O)c1cc(C(=O)O)c(O)c2ccccc12", "values": [{"measurement": "Ki", "setting": "[2]", "value": "Not Active"}]}
{"compound": "O=C(O)c1cc(S(=O)(=O)Nc2ccc(Br)cc2)c2ccccc2c1O", "values": [{"measurement": "IC50", "setting": "SK-MEL-5", "value": 300, "unit": "µM"}, {"measurement": "Ki", "setting": "[2]; read-out: Ki", "value": 51.4, "unit": "µM"}, {"measurement": "IC50", "setting": "A-375", "value": 300, "unit": "µM"}, {"measurement": "Ratio Ki", "setting": "Homo sapiens", "value": 19}]}
{"compound": "CC(C)Oc1ccc(NS(=O)(=O)c2cc(C(=O)O)c(O)c3ccccc23)cc1", "values": [{"measurement": "Ki", "setting": "[2]", "value": "Not Active"}]}
{"compound": "NS(=O)(=O)c1cc(C(=O)O)c(O)c2ccccc12", "values": [{"measurement": "Ki", "setting": "[2]", "value": "Not Active"}]}
{"compound": "O=C(O)c1cc(S(=O)(=O)Nc2ccc(Oc3cccc4ccccc34)cc2)c2ccccc2c1O", "values": [{"measurement": "Ki", "setting": "[2]; read-out: Ki", "value": 0.22, "unit": "µM"}, {"measurement": "Ratio Ki", "setting": "Homo sapiens", "value": 3.7}]}
{"compound": "Cc1cc(Oc2ccc(N(CC(C)C)S(=O)(=O)c3cc(C(=O)O)c(O)c4ccccc34)cc2)cc(C)c1Cl", "values": [{"measurement": "Ki", "setting": "[2]; read-out: Ki", "value": 0.17, "unit": "µM"}, {"measurement": "Ratio Ki", "setting": "Homo sapiens", "value": 2.1}]}
{"compound": "Cc1cc(Oc2ccc(NS(=O)(=O)c3cc(C(=O)O)c(O)c4ccccc34)cc2)cc(C)c1Cl", "values": [{"measurement": "Ki", "setting": "[2]; read-out: Ki", "value": 0.48, "unit": "µM"}, {"measurement": "Ratio Ki", "setting": "Homo sapiens", "value": 4.1}]}
{"compound": "Cc1cc(C)cc(Oc2ccc(NS(=O)(=O)c3cc(C(=O)O)c(O)c4ccccc34)cc2)c1", "values": [{"measurement": "Ki", "setting": "[2]; read-out: Ki", "value": 0.39, "unit": "µM"}, {"measurement": "Ratio Ki", "setting": "Homo sapiens", "value": 1.4}]}
{"compound": "O=C(O)c1cc(S(=O)(=O)NCc2ccc(Cl)cc2)c2ccccc2c1O", "values": [{"measurement": "Ki", "setting": "[2]; read-out: Ki", "value": 338, "unit": "µM"}, {"measurement": "Ratio Ki", "setting": "Homo sapiens", "value": 16}]}
{"compound": "O=C(O)c1cc(S(=O)(=O)Nc2ccc(Oc3cccc(Br)c3)cc2)c2ccccc2c1O", "values": [{"measurement": "Ki", "setting": "[2]; read-out: Ki", "value": 0.3, "unit": "µM"}, {"measurement": "Ratio Ki", "setting": "Homo sapiens", "value": 3.8}]}
{"compound": "O=C(O)c1cc(S(=O)(=O)Nc2ccc(Oc3ccc(Cl)cc3Cl)cc2)c2ccccc2c1O", "values": [{"measurement": "Ki", "setting": "[2]; read-out: Ki", "value": 0.19, "unit": "µM"}, {"measurement": "Ratio Ki", "setting": "Homo sapiens", "value": 2.4}]}
{"compound": "COC(=O)c1cc(S(=O)(=O)N(CC(C)C)c2ccc(Br)cc2)c2ccccc2c1O", "values": [{"measurement": "Ki", "setting": "[1]", "value": "> 500", "unit": "µM"}]}
{"compound": "O=C(O)c1cc(S(=O)(=O)NCC2CCCCC2)c2ccccc2c1O", "values": [{"measurement": "Ki", "setting": "[2]; read-out: Ki", "value": 77.6, "unit": "µM"}, {"measurement": "Ratio Ki", "setting": "Homo sapiens", "value": 11}]}
{"compound": "COC(=O)c1cc(S(=O)(=O)N(CC(C)C)c2ccc(OC(C)C)cc2)c2ccccc2c1O", "values": [{"measurement": "IC50", "setting": "SK-MEL-5", "value": 300, "unit": "µM"}, {"measurement": "IC50", "setting": "A-375", "value": 300, "unit": "µM"}, {"measurement": "inhibition", "setting": "[1]", "value": "inactive"}]}
{"compound": "O=C(O)c1cc(S(=O)(=O)Nc2ccccc2)c2ccccc2c1O", "values": [{"measurement": "Ki", "setting": "[2]", "value": "Not Active"}]}
{"compound": "O=C(O)c1cc(S(=O)(=O)Nc2ccc([N+](=O)[O-])cc2)c2ccccc2c1O", "values": [{"measurement": "Ki", "setting": "[2]; read-out: Ki", "value": 23.3, "unit": "µM"}, {"measurement": "Ratio Ki", "setting": "Homo sapiens", "value": 5.2}]}
{"compound": "O=C(O)c1cc(S(=O)(=O)NCc2ccccc2)c2ccccc2c1O", "values": [{"measurement": "Ki", "setting": "[2]", "value": "Not Active"}]}
{"compound": "O=C(O)c1cc(S(=O)(=O)Nc2ccc3ccccc3c2)c2ccccc2c1O", "values": [{"measurement": "Ki", "setting": "[2]; read-out: Ki", "value": 68.5, "unit": "µM"}, {"measurement": "Ratio Ki", "setting": "Homo sapiens", "value": 15}]}
{"compound": "O=C(O)c1cc(S(=O)(=O)Nc2ccc(Br)cc2Br)c2ccccc2c1O", "values": [{"measurement": "Ki", "setting": "[2]; read-out: Ki", "value": 2.31, "unit": "µM"}, {"measurement": "Ratio Ki", "setting": "Homo sapiens", "value": 5.5}]}
{"compound": "CC(C)CN(c1ccc(OC(C)C)cc1)S(=O)(=O)c1cc(C(=O)O)c(O)c2ccccc12", "values": [{"measurement": "IC50", "setting": "SK-MEL-5", "value": 300, "unit": "µM"}, {"measurement": "Ki", "setting": "[2]; read-out: Ki", "value": 6.08, "unit": "µM"}, {"measurement": "Activity", "setting": "[3]", "value": "Active"}, {"measurement": "IC50", "setting": "A-375", "value": 150, "unit": "µM"}]}
{"compound": "Cc1cc(Oc2ccc(N(C3CCCC3)S(=O)(=O)c3cc(C(=O)O)c(O)c4ccccc34)cc2)cc(C)c1Cl", "values": [{"measurement": "Ki", "setting": "[2]; read-out: Ki", "value": 0.29, "unit": "µM"}, {"measurement": "Ratio Ki", "setting": "Homo sapiens", "value": 8.8}]}
{"compound": "COc1ccc(NS(=O)(=O)c2cc(C(=O)O)c(O)c3ccccc23)cc1", "values": [{"measurement": "Ki", "setting": "[2]; read-out: Ki", "value": 71.9, "unit": "µM"}, {"measurement": "Ratio Ki", "setting": "Homo sapiens", "value": 6}]}
{"compound": "CC(=O)OCOC(=O)c1cc(S(=O)(=O)N(CC(C)C)c2ccc(OC(C)C)cc2)c2ccccc2c1O", "values": [{"measurement": "IC50", "setting": "SK-MEL-5", "value": 15, "unit": "µM"}, {"measurement": "inhibition", "setting": "[1]", "value": "inactive"}]}
{"compound": "O=C(O)c1cc(S(=O)(=O)Nc2ccccc2C(F)(F)F)c2ccccc2c1O", "values": [{"measurement": "Ki", "setting": "[2]; read-out: Ki", "value": 19.3, "unit": "µM"}, {"measurement": "Ratio Ki", "setting": "Homo sapiens", "value": 4.8}]}
{"compound": "O=C(O)c1cc(S(=O)(=O)Nc2cccc3ccccc23)c2ccccc2c1O", "values": [{"measurement": "Ki", "setting": "[2]; read-out: Ki", "value": 110, "unit": "µM"}, {"measurement": "Ratio Ki", "setting": "Homo sapiens", "value": 10}]}
